Key:
Format in all cases: functional
[1] = tested on: Mycobacterium tuberculosis; test: Antitubercular activity against multi-drug resistant Mycobacterium tuberculosis after 21 days by BACTEC MGIT 960 method; settings: 504 h
In short: (§1)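 Compounds dissolved in 100% methanol (10 mg/mL stock), sonicated, filter-sterilised, diluted in sterile water; twofold serial dilutions, working range 8 to 0.125 µg/mL. Strains grown in Middlebrook 7H9 + OADC at 37 °C; inoculum adjusted to McFarland 1, diluted tenfold to 10^5 CFU/mL into MGIT tubes. Drug-free control received a 1:100 inoculum. MIC is the lowest dilution negative when the control turns positive. Triplicate.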

[2] = tested on: Mycobacterium tuberculosis; test: Antitubercular activity against extensively drug-resistant Mycobacterium tuberculosis after 21 days by BACTEC MGIT 960 method; settings: 504 h; in short: as §1
[3] = tested on: Mycobacterium tuberculosis; test: Ratio of SQ109 MIC to compound MIC for extensively drug-resistant Mycobacterium tuberculosis
[4] = tested on: Mycobacterium tuberculosis; test: Ratio of SQ109 MIC to compound MIC for multi-drug resistant Mycobacterium tuberculosis

| Compound | MIC [1] | MIC [2] | Ratio [3] | Ratio [4] |
| --- | --- | --- | --- | --- |
| CC(C)=CCC/C(C)=C/CNCCNC1C2CC3CC(C2)CC1C3.Cl.Cl (stereo not drawn) | 2 µg/mL | 4 µg/mL |  |  |
| CC(C)=CCC/C(C)=C/CNC(=O)CN1[C@H]2C3C4CC5C6C4C2C6[C@@]1(O)C53 (mixture of isomers) | 4 µg/mL | 8 µg/mL |  |  |
| CC(C)=CCC/C(C)=C/CNCC(=O)N[C@]12O[C@H]3C4C5CC(C6C5C3C61)C42 (mixture of isomers) | 4 µg/mL | 8 µg/mL |  |  |
| CC(C)=CCC/C(C)=C/CNCCN[C@@H]1C2C3CC4C5C3CC2C5C41.Cl.Cl (mixture of isomers) | 4 µg/mL | 8 µg/mL |  |  |
| CC(C)=CCC/C(C)=C/CNCCN[C@]12O[C@H]3C4C5CC(C6C5C3C61)C42.Cl.Cl (mixture of isomers) | 2 µg/mL | 4 µg/mL |  |  |
| CC(C)=CCC/C(C)=C/CNCCN[C@@H]1C2C3CC4C5C3C1C5[C@@H](O)C42.Cl.Cl (mixture of isomers) | 2 µg/mL | 4 µg/mL |  |  |
| CC(C)=CCC/C(C)=C/CNCCN1[C@H]2C3C4CC5C6C4C2C6[C@@]1(O)C53.Cl.Cl (mixture of isomers) | 2 µg/mL | 4 µg/mL |  |  |
| CC(C)=CCC/C(C)=C/CNCCNC1C2C3CC4C5CC(C42)C1C53.Cl.Cl (racemic) | 1 µg/mL | 2 µg/mL | 2 | 2 |
